ChEMBL document CHEMBL5661969, “Preclinical evaluation of a potent novel DNA-dependent protein kinase inhibitor NU7441” (Cancer Res, 2006)

Tests used:
[1] = Ratio of drug level in liver to plasma of human SW620 cell xenografted athymic nude CD1 mouse at 10 mg/kg, ip measured after 90 mins by HPLC analysis; assay type: ADME, organism-based
In short: (§1)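 Female CD-1 nu/nu mice bearing s.c. flank SW620 tumours (1×10^7 cells, ~650 mm³ at 10–14 days) given 10 mg/kg i.p. Tissues snap frozen, homogenised 1:3 in PBS. Acetonitrile precipitation, C18 HPLC with acetate pH 5/acetonitrile 75:25 mobile phase, UV 329 nm; tissue levels by method of addition. Tissue/plasma ratio, mean of three mice per time.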

[2] = AUCinfinity in BALB/c mouse at 5 mg/kg, iv by HPLC analysis; assay type: ADME, organism-based; conditions: in vivo
In short: (§2)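 Female BALB/c mice dosed 5 mg/kg i.v. in 10% DMSO/10% cyclodextrin in saline, or 10 mg/kg i.p. or orally at 1 mg/mL in 40% PEG400/saline. Plasma taken at 5, 10, 15, 30, 60, 90, 120, 180, 240 and 360 min, three mice per time. Acetonitrile precipitation, C18 HPLC with UV detection at 329 nm against a plasma standard curve. Parameters derived from mean concentrations.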

[3] = Inhibition of DNA-PK in Chinese hamster DNA-PK proficient V3-YAC cells assessed as potentiation of ionizing radiation-induced cytotoxicity by measuring fold change in radiation LD90 at 0.5 umol/L preincubated for 1 hr followed by gamma-irradiation and measured after 16 hrs by crystal violet staining based assay relative to radiation alone; set-up: species or system Cricetulus griseus; conditions: dose 0.5 µmol/L; time 17 hrs; condition cancer
In short: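 V3-YAC Chinese hamster ovary cells (human DNA-PKcs YAC, kept in 500 μg/mL G-418), RPMI 1640/10% FBS. Cells reseeded drug-free, colonies crystal violet stained after 10–14 days; LD90 ratio without/with inhibitor (DMR90).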

[4] = In vivo inhibition of DNA-PK in human SW620 cells xenografted athymic nude CD1 mouse assessed as potentiation of etoposide phosphate-induced antitumor activity by measuring tumor growth delay at 10 mg/kg, ip administered 5 times daily for 5 days (reference value: 2.7 day); assay type: functional, SW-620; conditions: time 5 day
In short: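 CD-1 nude mice carry palpable s.c. SW620 xenografts (~5×5 mm, 8-10 days), five per group. Treated i.p. daily for 5 days with saline, agent in 40% PEG 400/saline, etoposide phosphate 11.35 mg/kg (equal to 10 mg/kg etoposide), or both, agent given immediately before etoposide phosphate. Read-outs are median relative tumour volume, time to 4× volume (growth delay) and body weight.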

[5] = Clearance in BALB/c mouse at 5 mg/kg, iv by HPLC analysis; assay type: ADME, organism-based; conditions: in vivo; in short: as §2
SW-620 [6] = assay: Cell cycle arrest in human SW620 cells assessed as reduction in S-phase cell population at 1 umol/L measured after 1 hr by propidium iodide staining based flow cytometry relative to control; assay type: toxicity; set-up: scale not given: the % may be the effect or the level left; conditions: sw-620, 1 µM, dose 1 µmol/L
In short: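 Asynchronous SW620 or LoVo cells, seeded 24 h earlier, given control or 1 μmol/L agent medium for 1 h before ionizing radiation, etoposide or doxorubicin, then incubated a further 16 h. Cells fixed in 70% ethanol, stained with propidium iodide (400 μg/mL) plus RNase (1 mg/mL), and analysed by 488 nm flow cytometry.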

[7] = Ratio of drug level in tumor to plasma of human SW620 cell xenografted athymic nude CD1 mouse at 10 mg/kg, ip measured after 15 mins by HPLC analysis; assay type: ADME, organism-based; conditions: tumor and plasma; in short: as §1
[8] = Ratio of drug level in spleen to plasma of human SW620 cell xenografted athymic nude CD1 mouse at 10 mg/kg, ip measured after 15 mins by HPLC analysis; assay type: ADME, organism-based; in short: as §1
[9] = Bioavailability in BALB/c mouse at 5 mg/kg, iv by HPLC analysis; assay type: ADME, organism-based; conditions: in vivo; in short: as §2
[10] = Ratio of drug level in liver to plasma of human SW620 cell xenografted athymic nude CD1 mouse at 10 mg/kg, ip measured after 60 mins by HPLC analysis; assay type: ADME, organism-based; in short: as §1
[11] = Ratio of drug level in spleen to plasma of human SW620 cell xenografted athymic nude CD1 mouse at 10 mg/kg, ip measured after 30 mins by HPLC analysis; assay type: ADME, organism-based; in short: as §1
[12] = Elimination half life in BALB/c mouse at 10 mg/kg, ip by HPLC analysis; assay type: ADME, organism-based; conditions: in vivo, read-out: beta t1/2; in short: as §2
[13] = Drug level in tumor of human SW620 cell xenografted athymic nude CD1 mouse at 10 mg/kg, ip measured after 4 hrs by HPLC analysis; assay type: ADME, organism-based, Neoplasm, SW-620; conditions: read-out: Drug uptake
In short: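 CD1 nu/nu female mice carry s.c. SW620 flank tumours (1×10^7 cells), used at ~650 mm³. Single 10 mg/kg i.p. dose, tumour excised and snap frozen at time points up to 240 min, then homogenized 1:3 in PBS. HPLC-UV at 329 nm; tissue levels by the method of addition. Three mice per time point.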

[14] = AUClast in BALB/c mouse at 5 mg/kg, iv by HPLC analysis; assay type: ADME, organism-based; conditions: in vivo; in short: as §2
[15] = Ratio of drug level in tumor to plasma of human SW620 cell xenografted athymic nude CD1 mouse at 10 mg/kg, ip measured after 60 mins by HPLC analysis; assay type: ADME, organism-based; conditions: tumor and plasma; in short: as §1
[16] = Elimination half life in BALB/c mouse at 10 mg/kg, po by HPLC analysis; assay type: ADME, organism-based; conditions: in vivo, read-out: beta t1/2; in short: as §2
[17] = Cmax in BALB/c mouse at 10 mg/kg, ip by HPLC analysis; assay type: ADME, organism-based; conditions: in vivo; in short: as §2
SW-620 [18] = assay: Induction of DNA damage in human SW620 cells assessed as formation of gammaH2AX phosphorylation foci per cell at 1 umol/L measured after 1 hr by DAPI staining based immunofluorescence microscopic analysis; assay type: toxicity; conditions: sw-620, 1 h, 1 µM, dose 1 µmol/L
In short: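 SW620 cells on coverslips at 50–70% confluence, preincubated 1 h ± 1 μmol/L agent, then 1 μmol/L etoposide for 1 h, washed three times, and kept ± agent for up to 24 h. Fixation in −20 °C methanol, then anti-γH2AX Ser139 antibody with FITC secondary and DAPI mounting. Foci counted in 30 nuclei from three areas per sample, in triplicate.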

[19] = Ratio of drug level in tumor to plasma of human SW620 cell xenografted athymic nude CD1 mouse at 10 mg/kg, ip measured after 240 mins by HPLC analysis; assay type: ADME, organism-based; conditions: tumor and plasma; in short: as §1
[20] = Tmax in BALB/c mouse at 10 mg/kg, ip by HPLC analysis; assay type: ADME, organism-based; conditions: in vivo; in short: as §2
[21] = Cmax in BALB/c mouse at 10 mg/kg, po by HPLC analysis; assay type: ADME, organism-based; conditions: in vivo; in short: as §2
[22] = Cytotoxicity against Chinese hamster DNA-PK proficient V3-YAC cells assessed as cell survival at 0.5 umol/L measured after 16 hrs by crystal violet staining based assay relative to control; assay type: toxicity, Cricetulus griseus; conditions: dose 0.5 µmol/L, read-out: Activity
In short: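 Exponentially growing cells exposed 16 h to agent (0.5 or 1.0 μmol/L), with or without etoposide or doxorubicin, at 0.5% DMSO final; controls get DMSO alone. Cells are then trypsinized, reseeded at 100–100,000 per dish in drug-free medium and grown 10–14 days. Colonies stained with crystal violet and counted automatically.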

[23] = Elimination half life in BALB/c mouse at 5 mg/kg, iv by HPLC analysis; assay type: ADME, organism-based; conditions: in vivo, read-out: beta t1/2; in short: as §2

O=c1cc(N2CCOCC2)oc2c(-c3cccc4c3sc3ccccc34)cccc12
Kp at 1.5 h [1]: 19 | AUC(0-inf) [2]: 1.3 µg·h/mL | fold change (FC) [3]: 1.6 | Time [4]: 5.4 days | clearance [5]: 3.9 L/h/kg | Activity (SW-620 [6]): 24% | Kp at 0.25 h [7]: 0.38 | Kp at 0.25 h [8]: 4.6 | F [9]: 100% | Kp at 1 h [10]: 5.4 | Kp at 0.5 h [11]: 3.2 | half-life [12]: 53 min | concentration at 4 h [13]: 0.5 µM | AUC(0-t) [14]: 1.27 µg·h/mL | Kp at 1 h [15]: 0.44 | half-life [16]: 127 min | Cmax [17]: 2.4 µg/mL | Activity (SW-620 [18]): 0.13 | Kp at 4 h [19]: 4.6 | Tmax [20]: 5 min | Cmax [21]: 0.5 µg/mL | viability at 16 h, 0.5 µM [22]: 97% | half-life [23]: 46 min
